UBC13 inh – inhibitors of human UBC13 polyubiquitin chain formation. AID 485273. hit rate 0.47% among 330,000. inhibition, % at 20 µM. P61088. TR-FRET; in the data active means inhibition above about 45%, passing the limit was not always enough; inconclusive means no clear call, values can overlap the other calls
Target sequence (P61088 whole entry, looked up): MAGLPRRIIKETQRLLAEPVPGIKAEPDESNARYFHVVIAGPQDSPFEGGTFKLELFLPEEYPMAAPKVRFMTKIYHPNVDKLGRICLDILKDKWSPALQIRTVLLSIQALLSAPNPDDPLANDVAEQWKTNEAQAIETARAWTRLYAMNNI
MIN6 prolif – induces beta-cell replication in MIN6 cells | MIN6 cells proliferation, ATPlite luminescence, 48 h; cells starved in 0.2% serum; 100% = growth in 10% serum | proliferation, % at 10 µM | hit rate 0.29% among 330,000 | AID 2380;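 active means compounds whose signal lies at least 3.5 SD above the mean of all wells on their plate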
Granule exo inh – lytic granule exocytosis inhibition; TALL-104 LAMP-1 surface exposure, flow cytometry; cells stimulated with thapsigargin and PMA; inhibition, % at 10 µM; hit rate 0.66% among 360,000; AID 651702;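 active means inhibition above about 55%, limit read from the data; inconclusive means no clear call, values can overlap the other calls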
MPTP inh – blocks calcium-induced mitochondrial swelling; inhibition, % at 10 µM; hit rate 1.4% among 360,000; AID 602449; isolated mouse mitochondria, Ca2+ swelling absorbance, 30 min;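 active means inhibition of 50% or more, scaled per plate between neutral and stimulator controls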
Apaf-1 inh – blocks human Apaf-1 apoptosome activity; O14727; reconstituted apoptosome caspase-3 activity, DEVD-Rh110 fluorescence; inhibition, % at 20 µM; hit rate 0.71% among 330,000; AID 489030; active means inhibition of at least 40% at 20 µM
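Material: reconstituted apoptosome with Apaf-1, cytochrome c, caspase-9, procaspase-3, dATP; medium: pH 7.5 Hepes buffer with CHAPS, BSA, DTT; also added: cytochrome c and DEVD-Rh110 substrate; timing: 30 min plus 50 min, RT; signal: Rh110 fluorescence intensity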
hiPSC survival – hiPSC single-cell survival enhancement; ATPlite luminescence; 100% = ROCK inhibitor wells, 0% = DMSO; survival enhancement, % at 20 µM; hit rate 0.044% among 360,000; in the data active means survival enhancement above about 18%;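 further: cells exposed to compounds for 16 hours before the ATP read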
Apaf-1 inh conf – confirmation of Apaf-1 inhibitors; shares compounds with Apaf-1 inh; reconstituted apoptosome, caspase-3 DEVD-Rh110 fluorescence; inhibition, % at 20 µM; hit rate 25% among 1,800;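 active means mean inhibition of at least 40% at 20 µM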
Rh110 quench – interferes with Rh110 fluorescence, flagging false Apaf-1 inhibitors; shares compounds with Apaf-1 inh; Rh110 fluorescence interference, quenched caspase reaction; activation (fluorescence interference), % at 20 µM; 1,800 tested, under 10 active; AID 504615;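 active means signal rise of 40% or more at 20 µM, treated as a fluorescence artifact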
Fluor interf inh – counter-screen for Apaf-1 inhibitors: fluorescence interference, dose response. AID 588538. 460 tested, under 10 active. fluorescence interference counterscreen, Apaf-1 assay format. IC50, µM. shares compounds with Apaf-1 inh; call rule not given here
Each line names hits and unclear results; the compound was inactive in the other large screens (follow-up assays come after a bar, where shown). This is a sample that favours compounds with a hit; in the whole collection about 3% have one here.

CCN(C(=S)Nc1cccnc1)c1cccc2ccccc12	Apaf-1 inh 85 | Apaf-1 inh conf inactive | Rh110 quench inactive
CN1CCc2c(n(CC(O)CNCc3ccccc3)c3ccccc23)C1=O (configuration not stated)	none
CCOC(=O)/C(C(=O)Nc1ccccc1Cl)=C1/NC(C)(C)Cc2ccccc21	none
COC(=O)CCC(=O)OC1(C)C(=O)C=C2C=C(C3CC3)N(CC3CC3)C=C2C1=O (configuration not stated)	Apaf-1 inh 57 | Apaf-1 inh conf inactive | Rh110 quench inactive
S=C(Nc1ccccc1Cl)Nc1ccc(Cl)cc1Cl	none
CCCCn1c(NC(C)=O)c(C#N)c2nc3ccccc3nc21	Apaf-1 inh 84 | Apaf-1 inh conf inactive | Rh110 quench inactive
CCN(CC)c1ccc(/C=C2\SC(N)=NC2=O)cc1	none
CN(C)CCN(C(=O)c1ccc(S(=O)(=O)N2CCCC2)cc1)c1nc2ccc(Br)cc2s1	none
O=C(COC(=O)c1ccccc1-n1cnnn1)c1ccc(F)cc1	none
CCNC(=O)N(C)c1c(CC)nc2ccc(C(=O)N3CCN(C(C)=O)CC3)cn12	none (no result: UBC13 inh, MIN6 prolif, Apaf-1 inh)
CN(C)CCNC(=O)c1ccc(COc2ccc(Cl)cc2Cl)cc1	Apaf-1 inh 46 | Apaf-1 inh conf inactive | Rh110 quench inactive
O=C(NC1=C(Nc2ccc(F)cc2)C(=O)c2ccccc2C1=O)c1ccc(Cl)cc1	Apaf-1 inh 70 | Apaf-1 inh conf 68 | Rh110 quench inactive | Fluor interf inh inactive
Cn1c(N)c(C(=O)CSc2nnc3n2CCCCC3)c(=O)n(C)c1=O	none
C[C@H](O)[C@@H]1C(=O)N2CCc3c([nH]c4ccccc34)[C@@H]2C[C@@H]1N(C)C(=O)NC1CCCCC1	none (no result: UBC13 inh, MIN6 prolif, Apaf-1 inh)
COc1ccc(OC)c2c1cc(C(=O)N[C@H](C(=O)N1CCC[C@H]1C(=O)O)C(C)C)n2C	Apaf-1 inh 52 | Apaf-1 inh conf inactive | Rh110 quench inactive
O=C(O)CSc1ncnc2sc(-c3ccccc3)cc12	none
OCCNc1ncnc2c1c(-c1ccccc1)c(-c1ccccc1)n2Cc1ccco1	none
CC1(OC(=O)CCc2ccccc2)C(=O)C=C2C=C(c3ccc(C#N)cc3)N(C3CCCC3)C=C2C1=O (configuration not stated)	none
O=C1C2C3C=CC(C3)C2C(=O)N1c1ccc(Cc2ccncc2)cc1 (configuration not stated)	none
CCOC(=O)c1ccc(NC2=CC(=O)C(=O)c3ccccc32)cc1	Apaf-1 inh 72 | Apaf-1 inh conf 88 | Rh110 quench inactive | Fluor interf inh inactive
OC1CCC(NC(=S)Nc2ccc(SC(F)F)cc2)CC1 (configuration not stated)	none
COc1ccc(CCNC(=O)c2ccc(NC(=O)CC3SC(N4CCCCC4)=NC3=O)cc2)cc1 (configuration not stated)	none (no result: UBC13 inh, MIN6 prolif, Apaf-1 inh)
COC(=O)CCC(=O)OC1(C)C(=O)C=C2C=C(C3CC3)N(C3CCCC3)C=C2C1=O (configuration not stated)	Apaf-1 inh 67 | Apaf-1 inh conf inactive | Rh110 quench inactive
Cc1cccc(C)c1NC(=O)C1(C)CSCC(=O)N1CCc1ccc(O)cc1 (configuration not stated)	none (no result: UBC13 inh, MIN6 prolif, Apaf-1 inh, hiPSC survival)
Oc1cc(NCCc2cccnc2)cc2cccnc12	Apaf-1 inh 56 | Apaf-1 inh conf 47 | Rh110 quench inactive | Fluor interf inh inactive
CCC(=O)Nc1c(S(=O)(=O)c2ccc(C)cc2)c2nc3ccccc3nc2n1C(C)c1ccccc1 (configuration not stated)	Apaf-1 inh 44 | Apaf-1 inh conf inactive | Rh110 quench inactive
CCCC(=O)Oc1ccc(C2NC(=O)c3ccccc3O2)cc1 (configuration not stated)	none
CC(NC(=S)Nc1ccccc1OC(F)F)C(C)(C)C (configuration not stated)	none
Cc1ccc(S(=O)(=O)N2CCN(CC(O)c3ccccc3)CC2)cc1 (configuration not stated)	none
Cc1cc(N2CCCC2)ccc1NC(=O)COc1ccccc1	Apaf-1 inh 52 | Apaf-1 inh conf inactive | Rh110 quench inactive
O=C1c2ccccc2-c2onc3ccc(NCc4ccco4)c1c23	Granule exo inh 56, Apaf-1 inh 69 | Apaf-1 inh conf inactive | Rh110 quench inactive
Cc1ccccc1N1CCN(CCC(=O)Nc2ccc(F)cc2)CC1	none
Cc1cccc(NC(=S)NNc2ncc(C(F)(F)F)cc2Cl)c1	none
COc1ccc(C(=O)NCC(=O)OCC(=O)NC2CCCCCC2)cc1	none
COCCNC(=O)CSc1n[nH]c(=O)n1CCc1ccccc1	none
CCOc1ccc(NC(=S)Nc2cccc3cnccc23)cc1	Apaf-1 inh 96 | Apaf-1 inh conf inactive | Rh110 quench inactive
O=C(NCc1cccc(C(F)(F)F)c1)c1csc(COCCO)n1	none (no result: UBC13 inh, MIN6 prolif, Apaf-1 inh)
Cc1nc(C(=O)NNC(=O)Nc2ccccc2)cs1	Apaf-1 inh 57 | Apaf-1 inh conf inactive | Rh110 quench inactive
CCCCNc1c(-c2ccc(OC)c(Sc3ccc(OC)cc3)c2)nc2cnccn12	Apaf-1 inh 43 | Apaf-1 inh conf inactive | Rh110 quench inactive
COc1ccc(C(=O)Nc2nc3c(s2)Cc2cc(OC)ccc2-3)cc1	Apaf-1 inh 97 | Apaf-1 inh conf 59 | Rh110 quench inactive | Fluor interf inh inactive
CCCCCn1c(NC(=O)c2ccco2)c(S(=O)(=O)c2ccc(C)cc2)c2nc3ccccc3nc21	Apaf-1 inh 63 | Apaf-1 inh conf inactive | Rh110 quench inactive
NS(=O)(=O)c1ccc(NC2=CC(=O)C(=O)c3ccccc32)cc1	Apaf-1 inh 95 | Apaf-1 inh conf 98 | Rh110 quench inactive | Fluor interf inh inactive
CCC1CCCCN1C(=O)COc1ccc(N(C)S(=O)(=O)c2ccc(C)cc2)cc1 (configuration not stated)	Apaf-1 inh 51 | Apaf-1 inh conf inactive | Rh110 quench inactive
O=C(O)c1ccc2c(c1)OCCOCCOCCOCCOCCO2	none
CCCOc1ccc(C(=O)CCN2CCCCC2)cc1	none
COCCN1CCN(C(=O)C2CCC(=O)N(Cc3ccccc3OC)C2)CC1 (configuration not stated)	none
CCOc1ccc(C(=O)CC(Sc2ccc(C)cc2)C(=O)O)cc1 (configuration not stated)	none
O=C(CSc1nc2ccccc2c(=O)n1-c1ccccc1)NCc1ccc2c(c1)OCO2	none
C[C@@H]1CN([C@H](C)CO)C(=O)Cc2cc(NS(=O)(=O)c3ccc(Cl)cc3)ccc2O[C@H]1CN(C)Cc1ccc(C(F)(F)F)cc1	Apaf-1 inh 41 | Apaf-1 inh conf inactive | Rh110 quench inactive
CN(CC(=O)Nc1ccccc1Cl)C(=O)C1CSC2(C)CCC(=O)N12 (configuration not stated)	none
COc1cc(OC)c2c(-c3cccc(-c4ccc(CO)cc4)c3)cc(=O)oc2c1	Apaf-1 inh 42 (no result: UBC13 inh, MIN6 prolif) | Apaf-1 inh conf inactive | Rh110 quench inactive
COc1ccc2sc(-c3ccccc3OC)c(-c3ccc(OCCN(C)C)cc3)c2c1	Apaf-1 inh 65 (no result: UBC13 inh, MIN6 prolif) | Apaf-1 inh conf inactive | Rh110 quench inactive
